Data from PubChem BioAssay.
The source made the active and inactive calls.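 How the source made its calls, unless noted: active means inhibition of the reporter signal at or above 50%; inactive means inhibition below 50%.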

Key:
[1] = inhibitors of TNFa-induced NFkB p65 translocation, primary screen, imaging, HUVEC, MLSMR starter and 10KST1 sets (AID 438;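 active means inhibition above 20% together with a positive visual image hit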;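 further: compound added about 3h40 before a 20 min TNFalpha stimulation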;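 on inhibition: signal is the nuclear over cytoplasmic p65 intensity ratio per well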); settings: HUVEC TNFa-induced p65 nuclear translocation; cell count: measured here: nuclei count (cytotoxicity indicator), at 2.08 µM; inhibition: at 2 µM, stronger effect = higher value, 0% TNFa-plus-vehicle, 100% no-TNFa wells
[2] = reduction of polyQ htt aggregates in cells – imaging, exon1htt(103Q)mCFP cells, high-content imaging, primary screen (AID 483;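 active means visual image review flags a hit and inhibition of aggregation exceeds 20%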;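 further: compound exposure lasted 3 days before fixation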;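 on nuclei count: percent of the per-plate median nuclei count of sample wells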); settings: exon1htt(103Q)mCFP cell line, aggregate imaging, at 2 µM; inhibition of aggregation: stronger effect = higher value; nuclei count: measured here: cell count, toxicity
[3] = endothelial E-selectin expression blockers – imaging, HUVEC, immunofluorescence, MLSMR starter and 10KST1 sets, primary screen (AID 487;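 active means visually confirmed hit in the image check and inhibition above 20%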;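 on inhibition: signal is fraction of cell area covered by stained E-selectin grains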;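 on nuclei count: 100% = median nuclei count of all wells on the same plate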); settings: HUVEC TNFalpha-induced E-selectin immunofluorescence imaging, at 2 µM; inhibition: stronger effect = higher value; nuclei count: measured here: cell number, toxicity
[4] = target: Voltage-gated potassium channel subunit beta-2 (Rattus norvegicus) (UniProt P62483); assay: inhibitors of rat Kvbeta2 reductase activity – biochemical, NADPH fluorescence, primary screen (AID 622;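 active means fluorescence slope higher than the sample average by over 3 SD, cut at about -0.22 in these data, passing the limit was not always enough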;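 further: slope of raw intensity against log time taken from 70 to 1610 s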); settings: recombinant KvBeta, 4-cyanobenzaldehyde reduction, at 10 µM, stronger effect = higher value
Voltage-gated potassium channel subunit beta-2 (Rattus norvegicus), sequence (P62483 whole entry, looked up): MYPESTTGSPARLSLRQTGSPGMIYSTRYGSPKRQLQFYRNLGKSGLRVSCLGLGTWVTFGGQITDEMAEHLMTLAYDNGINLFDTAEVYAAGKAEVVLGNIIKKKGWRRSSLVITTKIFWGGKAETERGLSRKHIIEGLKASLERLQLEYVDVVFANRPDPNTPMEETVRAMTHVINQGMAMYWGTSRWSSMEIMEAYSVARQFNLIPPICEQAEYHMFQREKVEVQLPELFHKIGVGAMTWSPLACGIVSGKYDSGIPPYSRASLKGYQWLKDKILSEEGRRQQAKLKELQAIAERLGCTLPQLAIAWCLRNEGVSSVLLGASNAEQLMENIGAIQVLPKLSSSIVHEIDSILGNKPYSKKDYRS

[5] = target: Voltage-gated potassium channel subunit beta-2 (Rattus norvegicus) (UniProt P62483); assay: enhancers of rat Kvbeta2 NADPH turnover – biochemical, NADPH fluorescence, primary screen (AID 623;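 active means NADPH fluorescence slope more negative than the mean of all samples by about 3 SD, 99.7% confidence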;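 further: fluorescence intensity change per second fitted from 20 to 320 s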); settings: Recombinant KvBeta, NADPH fluorescence decrease slope, 10 min; at 10 µM; stronger effect = lower value
[6] = target: Muscarinic acetylcholine receptor M4 (Homo sapiens) (UniProt P08173); assay: M4-linked GIRK flux change, two-sided – cell-based, HEK293 M4/GIRK, thallium flux, BTC-AM, M4 allosteric agonist project, primary screen (AID 625;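 active means fluorescence slope after compound addition differing from the mean of all tested samples at 99.7% confidence, mostly higher but some lower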;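 further: thallium influx through GIRK channels coupled to M4 in HEK293 cells with BTC-AM dye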); settings: at 10 µM, actives lie on both sides
Muscarinic acetylcholine receptor M4 (Homo sapiens), sequence (P08173 whole entry, looked up): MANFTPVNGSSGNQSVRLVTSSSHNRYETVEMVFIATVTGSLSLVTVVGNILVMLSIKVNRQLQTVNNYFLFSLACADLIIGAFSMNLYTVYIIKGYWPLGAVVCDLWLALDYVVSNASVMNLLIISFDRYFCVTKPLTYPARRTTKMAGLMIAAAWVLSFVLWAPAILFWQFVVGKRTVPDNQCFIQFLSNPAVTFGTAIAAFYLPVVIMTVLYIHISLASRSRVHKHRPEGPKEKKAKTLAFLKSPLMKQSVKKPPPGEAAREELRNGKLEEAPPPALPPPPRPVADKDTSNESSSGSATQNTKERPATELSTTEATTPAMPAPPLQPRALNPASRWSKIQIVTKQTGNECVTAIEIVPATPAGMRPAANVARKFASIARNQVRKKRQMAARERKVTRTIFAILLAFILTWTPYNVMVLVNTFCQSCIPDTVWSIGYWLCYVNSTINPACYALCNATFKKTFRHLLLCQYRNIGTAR
Outline: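 assay system = HEK293 cells with M4 receptor and GIRK channels | medium = pH 7.3 thallium assay buffer | doses = 10 µM final, single point | timing = cells overnight at 37 °C, BTC-AM loading 1 h, reads 2 min total | signal = BTC-AM fluorescence, 1 Hz kinetic reads | read-out = post-addition slope, 15–24 s, of baseline-normalized fluorescence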

[7] = blockers of RIG-like receptor reporter activation – cell-based, Sendai virus stimulus, luciferase, 10K MLSCN set, TLR/RLR signaling modifier project, primary screen (AID 602276;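 active means inhibition at or above 50% at 10 µM; inactive means inhibition below 50%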;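 further: firefly luciferase from ISG56 promoter only with Renilla not read in this screen; 0% = Sendai virus plus DMSO and 100% = medium plus DMSO without virus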); settings: HEK293 RL24 IRF3 luciferase reporter, at 10 µM, stronger effect = higher value
[8] = TLR3 IRF3 reporter activation blockers – cell-based, poly I:C stimulus, luciferase, 10K MLSCN set, primary screen (AID 602277); settings: HEK293-TLR3 RL24 IRF3 luciferase reporter, at 10 µM, stronger effect = higher value

Row | Structure (SMILES) | cell count [1] | inhibition [1] | inhibition of aggregation [2] | nuclei count [2] | inhibition [3] | nuclei count [3] | fluorescence slope [4] | NADPH fluorescence slope [5] | fluorescence slope [6] | inhibition [7] | inhibition [8]
1 | Cc1n[nH]c(C)c1S(=O)(=O)N1CCCCCC1 | 355 | 1.8% (inactive) | -0.3% (inactive) | 99.2% | -12.3% (inactive) | 110% | -0.488 (inactive) | 1.3e-05 (inactive) | 0.00614 (inactive) | 1.38% (inactive) | 25% (inactive)
2 | Cc1nc(CNS(=O)(=O)c2cc(C)c(C)cc2C)cs1 | 331 | 6.3% (inactive) | -7.4% (inactive) | 109% | -13.2% (inactive) | 107% | -0.329 (inactive) | -5.1e-05 (inactive) | 0.00703 (inactive) | 9.82% (inactive) | 10.7% (inactive)
3 | COCc1cc(C)nc(SCC(=O)Nc2cccc(C)c2C)c1C#N | 578 | -25.9% (inactive) | -17.5% (inactive) | 98% | -62.6% (inactive) | 107% | -0.432 (inactive) | 2.4e-05 (inactive) | 0.0109 (inactive) | -2.58% (inactive) | 38.1% (inactive)
4 | Cc1nnc(SCC(=O)Nc2ccc3c4c(cccc24)CC3)n1C | 336 | 1.8% (inactive) | -11.5% (inactive) | 97.3% | -41.4% (inactive) | 108% | -0.24 (inactive) | -4.5e-05 (inactive) | 0.00568 (inactive) | 15.8% (inactive) | 5.58% (inactive)
5 | CCOC(=O)c1[nH]c(C)c(C(=O)N2CCN(c3ccc(F)cc3)CC2)c1C | 755 | -2.2% (inactive) | -27% (inactive) | 118% | -175% (inactive) | 119% | -0.451 (inactive) | 1.1e-05 (inactive) | 0.00564 (inactive) | 1.11% (inactive) | 8.18% (inactive)
6 | c1ccc(-c2nn3nnnc3c3ccccc23)cc1 | 194 | -3% (inactive) | 6.8% (inactive) | 91.1% | -2.7% (inactive) | 85.1% | -0.573 (inactive) | -2.5e-05 (inactive) | 0.00565 (inactive) | 8.1% (inactive) | 20.5% (inactive)
7 | C=C(C)Cn1c(CCNC(=O)CC)nc2ccccc21 | 494 | -28.5% (inactive) | 1.3% (inactive) | 101% | -107% (inactive) | 112% | -0.433 (inactive) | -6.1e-05 (inactive) | 0.00575 (inactive) | 9.76% (inactive) | 14.1% (inactive)
8 | CS(=O)(=O)c1ccc2nc(NC(=O)CCC(=O)c3cccs3)sc2c1 | 517 | 2.6% (inactive) | -3.8% (inactive) | 105% | -87.7% (inactive) | 95.8% | -0.594 (inactive) | 1.3e-06 (inactive) | 0.00448 (inactive) | 14.5% (inactive) | 4.68% (inactive)
9 | Cc1ccc(S(=O)(=O)N2CCCC2C(=O)n2nc(C)cc2C)cc1 (centres undefined) | 432 | -12.3% (inactive) | 15.8% (inactive) | 86.2% | 46.7% (inactive) | 93.5% | -0.341 (inactive) | -4.4e-05 (inactive) | 0.00537 (inactive) | 12.5% (inactive) | 19.1% (inactive)
10 | CC1(C)OC(=O)C(=CNc2ccccc2)C(=O)O1 | 548 | 9.4% (inactive) | -4.1% (inactive) | 108% | 54.3% (inactive) | 102% | -0.617 (inactive) | -1.8e-06 (inactive) | 0.00548 (inactive) | -10% (inactive) | 99% (active)
11 | CCOC(=O)N1CCN(C(=O)C2c3cc(OC)c(OC)cc3C(=O)N3CCc4ccccc4C23)CC1 (centres undefined) | 312 | 0.5% (inactive) | 13.5% (inactive) | 104% | 6.9% (inactive) | 102% | -0.397 (inactive) | 4.3e-05 (inactive) | 0.00684 (inactive) | 14.7% (inactive) | 13.6% (inactive)
12 | COC(=O)C(C)Sc1nc2c(c(=O)n(C)c(=O)n2C)n1Cc1cccc(C)c1 (centres undefined) | 474 | 3.8% (inactive) | -2.4% (inactive) | 99.3% | -27.3% (inactive) | 117% | -0.553 (inactive) | -3.9e-05 (inactive) | 0.00598 (inactive) | 18.9% (inactive) | 26.2% (inactive)
13 | COc1cc(NC(=O)c2ccco2)c(OC)cc1NC(=O)CCC(=O)Nc1cc(C)cc(C)c1 | 534 | -0.3% (inactive) | 18.3% (inactive) | 72.2% | 26.4% (inactive) | 68.3% | -0.279 (inactive) | 6.9e-06 (inactive) | 0.00626 (inactive) | 16% (inactive) | 27.3% (inactive)
14 | Cc1cccc(-n2c(Cc3cc(=O)[nH]c(=O)[nH]3)nnc2SCC(=O)NCc2ccco2)c1 | 400 | -4% (inactive) | -21.7% (inactive) | 90% | -15.1% (inactive) | 101% | -0.529 (inactive) | -4.9e-05 (inactive) | 0.00455 (inactive) | 12.7% (inactive) | 7.93% (inactive)
